# The list is not random: actives were taken first. Their share in the collection is about 4.6%.
# TAAR1 ag: human TAAR1 agonism. CHO RD-HGA16 TAAR1, Fluo-8 calcium fluorescence; vehicle wells 0%, saturating PEA agonist 100%. 360,000 tested, 0.99% active. Q96RJ0. activation, % at 3 µM;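 active = activation above the mean activation of all test compounds in the run plus 3 SD, cut at about 38% in these data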
#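 System: CHO-derived RD-HGA16 cells with stable Gα16 and human TAAR1. Times: 17-24 h plating, Fluo-8 75 min 37 °C, 30 min RT. Measured by: calcium-sensitive Fluo-8 signal, excitation 470-495, emission 515-575 nm. Read-out basis: % activation relative to PEA EC100 response. Control set: DMSO and PEA EC100. Repeats: no replicates (n 1).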
# TAAR1 antagonist: antagonists of human TAAR1 | Q96RJ0 | CHO RD-HGA16 TAAR1, Fluo-8 calcium fluorescence, antagonist | inhibition, % at 3 µM | 360,000 tested, 1.5% active;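 active = inhibition above a per-plate cutoff, the mean inhibition of test compounds on that plate plus 3 SD, cut at about 49% in these data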;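 also: 0% = DMSO plus EC80 beta-PEA response and 100% = DMSO alone without agonist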
#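 Test system – hTAAR1-expressing CHO RD-HGA16 cells, Gα16-coupled · Also added – β-PEA at EC80 concentration, post-compound challenge · Compound – 3 µM, single point · Incubation – dye loading 75 min at 37 °C, then 30 min room temperature · Measured by – Fluo-8 intracellular calcium dye fluorescence, real-time kinetic reads · Benchmarks – vehicle and agonist controls · Replicates – singlicate, one well per test compound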
# GPR7 antagonist: human neuropeptides B/W receptor 1 antagonism; P48145; GPR7-expressing cells, fluorescence antagonist assay; inhibition, % at 4.4 µM; 290,000 tested, 1.1% active; AID 1861; in the data active = inhibition above about 16%, passing the limit was not always enough;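 also: cells stimulated with the agonist NPW; 0% = agonist with vehicle and 100% = vehicle without agonist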
# OX1R antag-1: human HCRTR1 antagonism. CHO/OX1R cells, Fluo-8 calcium fluorescence, orexin A. inhibition, % at 5 µM. 330,000 tested, 0.43% active. O43613;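 active = inhibition above its plate's threshold, mean inhibition of all tested compounds on the plate plus 3 SD, cut at about 37% in these data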;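 also: 0% = orexin A challenge wells and 100% = SB-334867-A antagonist wells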
# Target sequence (O43613 whole entry, looked up): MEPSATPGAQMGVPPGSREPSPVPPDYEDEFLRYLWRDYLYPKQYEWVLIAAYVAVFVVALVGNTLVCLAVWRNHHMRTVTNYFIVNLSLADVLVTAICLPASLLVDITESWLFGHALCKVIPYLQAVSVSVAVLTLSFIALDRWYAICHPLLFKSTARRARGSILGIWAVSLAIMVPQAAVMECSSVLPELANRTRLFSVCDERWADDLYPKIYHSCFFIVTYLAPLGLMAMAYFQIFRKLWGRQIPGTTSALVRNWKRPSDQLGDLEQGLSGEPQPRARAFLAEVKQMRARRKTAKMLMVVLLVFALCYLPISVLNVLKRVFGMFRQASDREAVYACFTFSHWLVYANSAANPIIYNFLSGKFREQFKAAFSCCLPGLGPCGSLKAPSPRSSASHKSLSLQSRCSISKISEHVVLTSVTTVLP
# CHO parental Ca: counter-screen for OX1R antagonists: effect in parental CHO cells | parental CHO-K1, ATP-induced calcium, Fluo-8 fluorescence | inhibition, % at 5.6 µM | 330,000 tested, 0.63% active;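 active = inhibition above that plate's mean sample inhibition plus 3 SD, cut at about 26% in these data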;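 also: 0% = ATP-challenged DMSO wells and 100% = DMSO wells without ATP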
#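 Assay system: parental CHO cells; Read-out basis: percent inhibition of ATP-evoked calcium rise, normalized to controls; Benchmarks: ATP and no-ATP DMSO wells; Compound dosing: single nominal dose of 5.6 µM per compound; Signal: Fluo-8 calcium dye fluorescence; Also added: ATP as calcium-mobilizing challenge; Repeats: singlicate.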
# OX1R antag-2: blocks the human orexin 1 receptor | AID 485270 | inhibition, % at 6.6 µM | 330,000 tested, 1.8% active | OX1R-expressing cells, FRET antagonist read-out | O43613; in the data active = inhibition mostly above about 38%, no sharp cut-off; inactive = mostly below about 40%;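 also: 0% = agonist challenge alone and 100% = reference antagonist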
# * marks the source's active call; other numbers are inactive results; · = no result shown.
SMILES,TAAR1 ag,TAAR1 antagonist,GPR7 antagonist,OX1R antag-1,CHO parental Ca,OX1R antag-2
NC(=O)c1ccsc1NC(=O)COC(=O)c1cc(=O)[nH]c2ccccc12,10,50*,·,-31,-19,33
CN(C[C@H](Cc1ccccc1)N(C[C@@H](Cc1cccc2ccccc12)N(CCc1ccccc1)N=O)N=O)N=O,41*,7,-14,-10,-17,37
NC1=C(c2ccccc2)C(=O)NC1=O,-1,-1,25,-15,-15,40*
O=C(NCCc1c[nH]c2ccccc12)OCCCCOC(=O)NCCc1c[nH]c2ccccc12,16,80*,·,61*,31,61*
CSCCC(NS(=O)(=O)c1ccc2c(c1)OCCO2)C(=O)N(C)Cc1ccccc1F (centres undefined),31,55*,·,-19,-18,9
O=C(O)c1ccc2c(c1)S(=O)(=O)c1cc(Cl)ccc1C2=O,6,-1,·,-9,-8,32*
COc1ccc(C)cc1NC(=O)C1CCCN(S(=O)(=O)c2cccs2)C1 (centres undefined),0,-9,-8,-13,-21,37*
NC(=O)NC(=O)COC(=O)c1ccc2c(c1)C(=O)N(Cc1ccccc1)C2=O,1,-17,-7,-8,-6,9
COc1cc(C(=O)Nc2cccc(NC(=O)c3cccs3)c2)cc(OC)c1OC,12,51*,-17,·,·,·
CN(C)CCOc1ccc(-c2c(-c3ccccc3)sc3ccccc23)cc1,27,42,·,64*,49*,10
Cc1ccc(S(=O)(=O)NC(C)(C)CSc2ccccn2)cc1,1,-19,-10,-10,1,18
Cc1ccc(NC(=O)COC(=O)C(NS(=O)(=O)c2ccc(Cl)cc2)C(C)O)cc1 (centres undefined),4,-12,1,-18,4,7
COc1ccccc1N1CCN(C(=O)Cc2c(C(=O)O)[nH]c3ccc(Cl)cc23)CC1,4,7,-9,-5,-9,12
CCOc1ccccc1N1CCN(C(=O)c2cc(S(=O)(=O)N3CCCCC3)ccc2C)CC1,28,55*,·,-16,-23,-4
NS(=O)(=O)c1ccc(CCNC(=O)c2ccc([N+](=O)[O-])s2)cc1,1,14,11,0,22,66*
C/C(=N\NC(=O)c1ccccc1)c1ccc(N2CCOCC2)cc1,-1,4,6,-3,5,15
O=C(NCc1cccnc1)C(=O)N/N=C/c1ccc([N+](=O)[O-])cc1,9,-17,-7,-29,-4,59*
CCOC(=O)c1cnc(SCC(=O)Nc2cc(OC)ccc2OC)nc1N,8,18,-3,39,34*,71
O=C(Nc1ccccc1)c1ccccc1NS(=O)(=O)c1ccc(Cl)s1,2,2,16,9,28*,65*
COc1cccc2nc3cc(C)c(C)cc3nc12,6,-16,-7,-19,-12,68*
O=C(CSCc1cccc(Br)c1)N/N=C/c1ccc2c(c1)OCO2,11,2,7,12,16,63*
CCn1c(=O)c(C(=O)NNC(=O)c2ccccc2Cl)c(O)c2ccccc21,54*,15,6,-27,-8,34
CCOC(=O)Cn1c(S(=O)(=O)Cc2ccc(F)cc2)nc(-c2ccccc2)c1-c1ccccc1,5,7,8,-12,-18,14
Cc1ccc2c(c1)N(C(=O)CCC(=O)N1CCC(C(N)=O)CC1)CCO2,1,5,1,6,1,13
COc1cc2ccccc2cc1C(=O)Nc1nccs1,6,40,1,-9,-22,64*
Cc1nn(C)c(Nc2ccc(Br)cc2)c1Br,6,8,8,40*,71*,50
COCCN1C(=O)CN(S(C)(=O)=O)CC1(C)C(=O)Nc1ccc2c(c1)OCCO2 (centres undefined),2,-23,·,·,·,·
CC(C)C[C@H](NC(=O)c1nc[nH]c1C(=O)NCC(=O)OC(C)(C)C)C(=O)OCc1ccccc1,-2,2,·,-36,-9,7
CC(C)c1ccc(/C=C2\NC(=S)N(Cc3cccnc3)C2=O)cc1,10,-10,-12,-30,-16,9
O=C1C(Cl)=C(NCCN2CCOCC2)C(=O)c2ccccc21,33,19,-6,1,2,61*

# Compound activity deposited in PubChem by The Scripps Research Institute Molecular Screening Center.
